Reference: ChEMBL document CHEMBL3817732, “Rational Design of Calpain Inhibitors Based on Calpastatin Peptidomimetics” (J Med Chem, 2016)
Activity calls are given as the source filed them. The calls are words filed in the database; no cut-off is given here.

Columns and labels:
[1] = organism: Rattus norvegicus; test: Inhibition of rat recombinant C-terminal His-tagged calpain-2 expressed in Escherichia coli BL21(DE3) assessed as cleavage of (EDANS)-EPLFAERK-(DABCYL) at 100 uM in presence of CaCl2 by fluorescence spectrometer relative to control
[2] = organism: Rattus norvegicus; test: Inhibition of rat calpain-1 assessed as cleavage of (EDANS)-EPLFAERK-(DABCYL) at 100 uM in presence of CaCl2 by fluorescence spectrometer relative to control
[3] = Competitive inhibition of rat recombinant C-terminal His-tagged calpain-2 expressed in Escherichia coli BL21(DE3) using (EDANS)-EPLFAERK-(DABCYL) as substrate assessed as enzyme/inhibitor complex in presence of CaCl2 by Michaelis-Menten plot analysis
[4] = molecular target: Procathepsin L (Homo sapiens) (UniProt P07711); test: Inhibition of human liver cathepsin L assessed as cleavage of Z-FR-AMC at 100 uM by fluorescence spectrometer
Sequence of Procathepsin L (Homo sapiens) (P07711 114-333 limits assumed): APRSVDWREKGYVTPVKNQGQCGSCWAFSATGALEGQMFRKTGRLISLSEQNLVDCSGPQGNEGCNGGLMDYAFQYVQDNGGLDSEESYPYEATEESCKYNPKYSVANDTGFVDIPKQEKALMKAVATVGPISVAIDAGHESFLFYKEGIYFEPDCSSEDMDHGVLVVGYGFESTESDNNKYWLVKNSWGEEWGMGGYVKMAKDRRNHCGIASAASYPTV

[5] = organism: Rattus norvegicus; test: Inhibition of rat recombinant calpain-1 protease core expressed in Escherichia coli BL21(DE3) assessed as cleavage of (EDANS)-EPLFAERK-(DABCYL) at 100 uM in presence of CaCl2 by fluorescence spectrometer
[6] = molecular target: T1, Papain (Carica papaya) (UniProt P00784); test: Inhibition of papaya papain assessed as cleavage of (EDANS)-EPLFAERK-(DABCYL) at 100 uM by fluorescence spectrometer
T1 sequence (whole entry): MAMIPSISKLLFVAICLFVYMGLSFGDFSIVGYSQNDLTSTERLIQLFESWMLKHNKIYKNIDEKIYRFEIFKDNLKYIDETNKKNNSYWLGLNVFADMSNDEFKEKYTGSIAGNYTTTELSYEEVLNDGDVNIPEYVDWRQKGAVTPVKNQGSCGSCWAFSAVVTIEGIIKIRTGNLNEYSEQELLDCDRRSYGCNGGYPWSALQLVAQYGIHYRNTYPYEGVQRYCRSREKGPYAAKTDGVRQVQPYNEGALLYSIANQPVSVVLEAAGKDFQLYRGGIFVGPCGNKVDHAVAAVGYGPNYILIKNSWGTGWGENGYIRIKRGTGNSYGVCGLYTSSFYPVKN

[7] = Non-competitive inhibition of rat recombinant C-terminal His-tagged calpain-2 expressed in Escherichia coli BL21(DE3) using (EDANS)-EPLFAERK-(DABCYL) as substrate assessed as enzyme/substrate/inhibitor complex in presence of CaCl2 by Michaelis-Menten plot analysis
[8] = Non-competitive inhibition of rat recombinant C-terminal His-tagged calpain-2 expressed in Escherichia coli BL21(DE3) using (EDANS)-EPLFAERK-(DABCYL) as substrate assessed as enzyme/inhibitor complex in presence of CaCl2 by Michaelis-Menten plot analysis
[9] = organism: Rattus norvegicus; test: Binding affinity to rat recombinant C-terminal His-tagged calpain-2 C105S mutant expressed in Escherichia coli BL21(DE3) at 25 to 50 uM in presence of CaCl2 and trypsin by MALDI-TOFpeptide fingerprinting method
How it was run: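 The mixture is exposed to long-wave UV for 2.5 h, with a DMSO control. Photoadducts are tryptically digested and identified by MALDI-TOF mass fingerprinting.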

[10] = Competitive inhibition of porcine erythrocyte calpain-2 using Suc-Leu-Tyr-AMC as substrate; design: species or system Sus scrofa
[11] = Inhibition of calpain-1 (unknown origin) using H-Glu(Edans)-Pro-Leu-Phe-Ala-Glu-Arg-Lys(Dabcyl)-OH as substrate measured every 13 secs for 1 hr by fluorescence assay
[12] = organism: Rattus norvegicus; test: Activation of rat recombinant calpain-1 protease core expressed in Escherichia coli BL21(DE3) assessed as cleavage of (EDANS)-EPLFAERK-(DABCYL) at 100 uM in presence of CaCl2 by fluorescence spectrometer
[13] = Mixed-type inhibition of rat recombinant C-terminal His-tagged calpain-2 expressed in Escherichia coli BL21(DE3) using (EDANS)-EPLFAERK-(DABCYL) as substrate assessed as enzyme/inhibitor complex in presence of CaCl2 by Michaelis-Menten plot analysis
[14] = Mixed-type inhibition of rat recombinant C-terminal His-tagged calpain-2 expressed in Escherichia coli BL21(DE3) using (EDANS)-EPLFAERK-(DABCYL) as substrate assessed as enzyme/substrate/inhibitor complex in presence of CaCl2 by Michaelis-Menten plot analysis

| Compound | inhibition [1] | inhibition [2] | inhibition [4] [%] | inhibition [6] | other results |
| --- | --- | --- | --- | --- | --- |
| CC(C)C[C@@H]1NC(=O)[C@H](C)NC(=O)CNC(=O)[C@@H]2CCCN2[C@H](C(=O)NC(C)(C)C)[C@H](C)NC(=O)[C@H](CCCCN)NC1=O | 84% | 45% | > 85 | inactive | Ki [3]: 16.6 µM; inhibition [5]: Active |
| CC(C)C[C@@H](NC(=O)C/N=C1\N[C@@H](C)[C@@H](C(=O)NC(C)(C)C)N2CCC[C@H]12)C(=O)N[C@H](CCCN)C(=O)O | 16% | Active | > 32 | inactive | Ki [7]: 119 µM; inhibition [5]: Active; Ki [8]: 154 µM |
| CC(C)C[C@@H]1NC(=O)[C@H](C)NC(=O)CNC(=O)[C@@H]2CCCN2[C@H](C(=O)NC(C)(C)C)[C@H](CSC2CC(=O)N(c3cccc(C(=O)c4ccccc4)c3)C2=O)NC(=O)[C@H](CCCCN)NC1=O (stereo partly specified) | Active | – | – | – | inhibition [9]: Active |
| CC(C)[C@H](NC(=O)C/N=C1\N[C@@H](C)[C@@H](C(=O)NC(C)(C)C)N2CCC[C@H]12)C(=O)N[C@H](CCCN)C(=O)O | 79% | – | 17 | – | – |
| C[C@H](NC(=O)C/N=C1\N[C@@H](C)[C@@H](C(=O)NC(C)(C)C)N2CCC[C@H]12)C(=O)N[C@H](CCCN)C(=O)O | 66% | 54% | – | – | – |
| H-DPMSSTYIEELGKREVTIPPKYRELLA-OH | – | – | – | – | Ki [10]: 0.0087 µM; Ki [3]: 0.0168 µM |
| CC(C)C[C@H](NC(=O)C/N=C1\N[C@@H](CSC2CC(=O)N(c3cccc(C(=O)c4ccccc4)c3)C2=O)[C@@H](C(=O)NC(C)(C)C)N2CCC[C@H]12)C(=O)N[C@H](CCCN)C(=O)O (stereo partly specified) | Active | – | – | – | inhibition [9]: Active |
| CC[C@H](C)[C@H](NC(C)=O)C(=O)N1CCC[C@H]1C(=O)N1CCC[C@H]1C(=O)N[C@@H](CCCCN)C(=O)N[C@@H](Cc1ccc(O)cc1)C(=O)N[C@H]1CSSC[C@@H](C(N)=O)NC(=O)[C@H](CC(C)C)NC(=O)[C@H](CC(C)C)NC(=O)[C@H](CCC(=O)O)NC1=O | – | – | – | – | Ki [11]: 10.2 µM |
| C[C@@H]1N/C(=N\CC(=O)N[C@@H](Cc2ccccc2)C(=O)N[C@H](CCCN)C(=O)O)[C@H]2CCCN2[C@@H]1C(=O)NC(C)(C)C | 39% | 28% | – | – | – |
| CC(C)C[C@H](/N=C1\N[C@@H](C)[C@@H](C(=O)NC(C)(C)C)N2CCC[C@H]12)C(=O)N[C@@H](CCCCN)C(=O)NCC(=O)O | > 85% | Active | > 85 | inactive | Ki [3]: 12.2 µM; Activity [12]: Active |
| C[C@@H]1NC(=O)[C@H](CCCN)NC(=O)CNC(=O)[C@H](CO)NC(=O)CNC(=O)[C@@H]2CCCN2[C@@H]1C(=O)NC(C)(C)C | 78% | 38% | > 85 | inactive | Ki [13]: 20.3 µM; Activity [12]: Active; Ki [14]: 45.6 µM |
| CC[C@H](C)[C@H](NC(=O)C/N=C1\N[C@@H](C)[C@@H](C(=O)NC(C)(C)C)N2CCC[C@H]12)C(=O)N[C@H](CCCN)C(=O)O | 67% | 14% | – | – | – |
